The RNAGym collection of RNA variant scans (doi:10.1126/science.aae0568)
Fewer inactive variants are shown than the library holds.

B1: tRNA (parent)
chain: GUUCCGUUGGCGUAAUGGUAACGCGUCUCCCUCCUAAGGAGAAGACUGCGGGUUCGAGUCCCGUACGGAACG

Variants of: B1
Experiment: yeast fitness relative to wild type (ratio to wild type); higher = fitter; tRNA-Arg(CCU), competitive growth, 37 C, YPD
Summary of the method: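 For this measurement, the tRNA-Arg(CCU) gene was varied by chemical synthesis at a 3% per-site mutation rate across 69 sites, and each variant was placed at the native genomic locus in Saccharomyces cerevisiae. The pooled strains went through a 24-hour competition in YPD at 37°C in six parallel replicates, with amplicons from start and end populations read by 100-nucleotide paired-end sequencing. Darwinian fitness relative to wild type followed from the change in each genotype's frequency. Genotypes needed ≥ 100 starting reads, and estimates < 0.5 were set to 0.5.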

Point of comparison: A37C C46G, yeast fitness 0.947. Against it:
- A37U G41C C46G — lower, ≤ 0.5
- A37C C66A — lower, 0.659
- G38A A40U G50C C60G G67A A70C — lower, ≤ 0.5
- A37U G38C A65C — lower, ≤ 0.5
- A37U A57U A65C G68A — lower, 0.561
- A37C U47C G51A G67A — lower, ≤ 0.5
- A37G G52C A70U — lower, 0.552
- A37G A69C — higher, 0.97
- A37G A65U — lower, 0.598
- A37G A65G — lower, 0.695
- A37U G56C — lower, 0.528
- A37U C61U — lower, 0.771
- A37G A42C — lower, 0.806
- A37C U47C G51A — lower, ≤ 0.5
- A37G A42U G48C C49U A65G — lower, ≤ 0.5
- A37G C55U G63A — lower, ≤ 0.5
- G38A A40C G56A C66U A70C — lower, ≤ 0.5
- G38A A43G — lower, 0.607
- A37G G41A G50A — lower, ≤ 0.5
- A37U A45U G68U — lower, ≤ 0.5
- A37G G56C A69C — lower, ≤ 0.5
- A37G C49U — lower, 0.819
- G38A A45C — lower, 0.818
- G38A A43G A70C — lower, 0.584
- A37C G67U — lower, 0.828
- G38A C46A — higher, 0.993
- A37U U47A G52U — lower, ≤ 0.5
- A37U A57G — lower, 0.648
- A37U A57C — lower, 0.578
- A37C G50C — lower, 0.551
- A37C C55A C60G G63C — lower, ≤ 0.5
- A37C A70C — higher, 0.968
- A37C A70U — lower, 0.752
- A37U C60U C62G U64A A69U — lower, ≤ 0.5
- A37G A42G C49A — lower, ≤ 0.5
- A37G G44A A69U — lower, 0.525
- A37U G63C — lower, 0.591
- A37G C55A G67A — lower, ≤ 0.5
- A37U G44A A57C C61G — lower, 0.625
- A37C G39A C60G C66A — lower, ≤ 0.5
- A37U C46A — lower, 0.816
- A37C C55A A65C — lower, 0.603
- A37C U59C — lower, 0.699
- A37C C61G — lower, 0.584
- A37C C61U — lower, 0.681
- A37U G48A C61U — lower, 0.531
- A37U A42C — lower, 0.698
- A37U A42G — lower, 0.588
- A37G G44A C66U — lower, 0.731
- A37C U64A — lower, 0.729
- A37U G38C C61U — lower, ≤ 0.5
- A37G G39A C46G U53C C62U A69C — lower, ≤ 0.5
- A37U G52A U54C G56C A57G — lower, ≤ 0.5
- A37G C46U C62G — lower, 0.533
- A37C C55G — lower, 0.607
- A37G C61U — lower, 0.785
- A37C U47A G58A — lower, ≤ 0.5
- A37U G52A — lower, 0.534
- A37U C61A G67C — lower, 0.507
- G38A A40U — lower, 0.747
- A37U A42U A65C — lower, ≤ 0.5
- A37C C49G A57C — lower, ≤ 0.5
- A37U A40U — lower, 0.72
- A37U A40C — lower, 0.776
- A37G G51C A70U — lower, ≤ 0.5
- A37G U54C A65U — lower, ≤ 0.5
- A37G A40U A65G — lower, 0.571
- A37C C46G C62U A69U — lower, 0.673
- A37C G56A G68U — lower, 0.602
- A37C C62A — lower, 0.874
- A37C G48C — lower, 0.751
- A37C G48A — lower, 0.779
- A37C C46G C49G — lower, 0.568
- A37G A43U A65C — lower, 0.627
- A37C G38A C66U — lower, 0.587
- A37G A43G — lower, 0.734
- A37G C66A — lower, 0.63
- A37G G50A — lower, 0.842
- A37C C46G C60A C66U — lower, ≤ 0.5
- A37G C60U A70U — lower, ≤ 0.5
- A37C U47G — lower, 0.573
- A37C C49U C55A C60A — lower, ≤ 0.5
- A37C C46G C62U — lower, 0.872
- A37G C55U — lower, 0.519
- A37G G44A — lower, 0.73
- A37G G44C — lower, 0.809
- A37U C49U U64C — lower, 0.545
- A37G A40C — lower, 0.685
- A37G A40G — lower, 0.912
- A37G A42U C62A A65C — lower, ≤ 0.5
- A37U G38C — lower, 0.557
- A37C G44C — lower, 0.758
- A37G U47A C60A — lower, ≤ 0.5
- A37G C46G G56A — lower, 0.624
- A37G G39A C62U G63A — lower, ≤ 0.5
- A37G G48C C49U C60A A65U — lower, ≤ 0.5
- A37U U53G C55G C62A — lower, 0.744
- A37C C60U A70C — lower, 0.546
- A37U C66U — lower, 0.627
- A37G G39A A45C — lower, 0.635
- A37G C49A G56A — lower, 0.607
- G38A A40U A65G — lower, ≤ 0.5
- A37G G44A A65C — lower, 0.561
- A37G A40G C49U — lower, 0.501
- A37C G68C — lower, 0.764
- A37U U59G C60U — lower, ≤ 0.5
- A37G U47C — lower, 0.744
- A37G G39A — lower, 0.638
- A37U A42C G48C A70U — lower, ≤ 0.5
- A37G C62A — lower, 0.582
- A37G U59G — lower, 0.75
- A37G U47G G52A — lower, ≤ 0.5
- G38A A43G C46U C49U — lower, 0.611
- G38A A43U G56A G63A — lower, ≤ 0.5
- A37G G67C — lower, 0.79
- A37C C49G A70C — lower, ≤ 0.5
- A37C C46U U53C — lower, ≤ 0.5
- A37U G50A A69U — lower, 0.805
- G38A A43U U54A — lower, ≤ 0.5
- A37U G48C — lower, 0.674
- A37U G68C — lower, 0.837
- A37C C46U A65C — lower, 0.638
- G38A A65U G68U — lower, 0.665
- A37C C60U G67A — lower, 0.522
- A37U G38C G63A — lower, ≤ 0.5
- A37G A70U — lower, 0.741
- A37U A40C G51C C66A — lower, ≤ 0.5
- A37U A45C C46A — lower, 0.598
- A37U A65G C66A — lower, ≤ 0.5
- A37C G39C — lower, 0.534
- A37U G48C A70U — lower, 0.547
- A37C G63C A69C — lower, ≤ 0.5
- A37U A65G — lower, 0.651
- A37U C55U A65U — lower, ≤ 0.5
- A37C C46U A65C G68A — lower, ≤ 0.5
- A37G A57G — lower, 0.87
- A37G A57U — lower, 0.55
- A37U A45U — lower, 0.64
- A37U G44A C66U — lower, 0.535
- G38A A65C — lower, 0.707
- A37U G41C — lower, 0.68
- A37U C49U — lower, 0.68
- A37G G48A — lower, 0.768
- A37G G44A U64G — lower, ≤ 0.5
- A37C C49A — lower, 0.651
- A37G C55G U64C — lower, 0.633
- A37G A42C A65U A69C — lower, ≤ 0.5
- A37U C49A C66U — lower, ≤ 0.5
- A37C G52A U53A — lower, 0.566
- A37C G51A U53C C62A — lower, ≤ 0.5
- A37C C55G A69C — lower, ≤ 0.5
- A37U G39C G48A U53G — lower, ≤ 0.5
- A37U A45U A65G — lower, ≤ 0.5
- A37G U54C — lower, 0.674
- A37G U54A — lower, ≤ 0.5
- A37G A57G U64C — lower, ≤ 0.5
- G38A A40C U53C — lower, 0.538
- A37U U47C — lower, 0.667
- A37U U47A — lower, 0.796
- A37G U53G — lower, ≤ 0.5
- A37G U53C — lower, 0.553
- A37U A42C A69C — lower, ≤ 0.5
- A37C G51A — lower, 0.605
- A37C G44C G52C G58A — lower, ≤ 0.5
- A37G C49G C55U G56C G68A — lower, ≤ 0.5
- A37U C62A — lower, 0.523
